Reference: ChEMBL document CHEMBL2396602, “Discovery of N-(4'-(indol-2-yl)phenyl)sulfonamides as novel inhibitors of HCV replication” (Bioorg Med Chem Lett, 2013)
Activity calls are given as the source filed them. No cut-off for these calls is given here.

Experiments:
[1] = Cytotoxicity against human HuH7 cells after 2 days by MTS assay; format: cell-based, Huh-7
Procedure, shortened: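 MTS cell proliferation assay run in parallel with the luciferase replicon assay in the same genotype 1b replicon-bearing Huh7 cells (5000 cells/well, 0.5% DMSO final, 37 °C); CC50 derived.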

Hepatitis C virus [2] = assay: Antiviral activity against Hepatitis C virus genotype 1b infected in human HuH7 cells assessed as inhibition of viral replication after 2 days by luciferase reporter gene assay; format: functional, organism-based, Hepacivirus hominis; conditions: Huh-7, 48 h
Procedure, shortened: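 Huh7 cells carrying a genotype 1b bicistronic HCV replicon plated at 5000 cells/well, kept subconfluent; compound added at 0.5% DMSO final, incubated at 37 °C; luciferase read after 2 days; EC50 from dose response.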

Hepacivirus hominis = assay: Inhibition of HCV protease up to 10 uM
Rattus norvegicus [3] = assay: Oral bioavailability in Sprague-Dawley rat at 3 mg/kg; format: ADME, organism-based; conditions: in vivo
Procedure, shortened: (§1)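 Female Sprague–Dawley rats dosed with compound in PEG-300 solution, 3 mg/kg orally or 1 mg/kg intravenously; pharmacokinetic parameters derived from plasma exposure after each route.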

[4] = Cmax in Sprague-Dawley rat at 3 mg/kg, po; format: ADME, organism-based; design: dose 3 mg/kg, route oral; conditions: in vivo; procedure, shortened: as §1
Rattus norvegicus [5] = assay: AUC (0 to infinity) in Sprague-Dawley rat at 3 mg/kg, po; format: ADME, organism-based, Plasma; design: dose 3 mg/kg, route oral, time infinity; conditions: in vivo; procedure, shortened: as §1
[6] = Volume of distribution at steady state in Sprague-Dawley rat at 1 mg/kg, iv; format: ADME, organism-based; design: dose 1 mg/kg, route intravenous; conditions: in vivo, read-out: Vdss; procedure, shortened: as §1
[7] = Half life in Sprague-Dawley rat at 1 mg/kg, iv; format: ADME, organism-based; design: dose 1 mg/kg, route intravenous; conditions: in vivo; procedure, shortened: as §1
[8] = Intrinsic clearance in human liver microsomes at 1 uM by LC/MS analysis; format: ADME, Microsome; conditions: read-out: CLH
Procedure, shortened: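 Compound at 1 µM incubated with human liver microsomes (0.5 mg/mL protein) for 0, 10, 20, 30 and 60 min with 1 mM EDTA, 3 mM MgCl2, 1.3 mM NADP, 3.3 mM D-glucose-6-phosphate and 1 unit/mL glucose-6-phosphate dehydrogenase.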

Hepatitis C virus [9] = assay: Antiviral activity against Hepatitis C virus genotype 1b infected in human HuH7 cells assessed as reduction in HCV RNA after 3 days by RT-PCR analysis; format: functional, organism-based, Hepacivirus hominis; conditions: Huh-7, 72 h
Procedure, shortened: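 Huh7 cells with a genotype 1b monocistronic replicon seeded at 5000 cells/well; compound at 0.5% DMSO final, 37 °C; cells harvested 3 days after dosing; replicon RNA measured by real-time RT-PCR, normalised to GAPDH RNA.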

[10] = Selectivity index, ratio of CC50 for human HuH7 cells to EC50 for Hepatitis C virus subtype 1b; format: toxicity, cell-based, Huh-7; conditions: read-out: Ratio CC50/EC50
Procedure, shortened: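 Ratio of CC50 from the MTS assay to EC50 from the luciferase assay, both in genotype 1b bicistronic replicon Huh7 cells run in parallel.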

| SMILES | CC50 at 48 h [1] [µM] | EC50 (Hepatitis C virus [2]) [µM] | also measured |
| --- | --- | --- | --- |
| CCn1c(-c2ccc(NS(=O)(=O)C(C)C)cc2)c(C#N)c2ccc(OC(F)F)cc21 | 19 | 0.12 |  |
| CCOC(=O)Nc1ccc(-c2c(C#N)c3ccc(OC)cc3n2CC)cc1 | 41 | 1.3 |  |
| N#Cc1c(-c2ccc(NS(=O)(=O)C3CC3)cc2)n(CC2CC2)c2cc(OC(F)F)ccc12 | 25 | 0.17 | inhibition (Hepacivirus hominis): inactive; F (Rattus norvegicus [3]): 58%; Cmax [4]: 770 ng/mL; AUC (Rattus norvegicus [5]): 6.8 µM·h; Vd [6]: 2.2 L/kg; half-life [7]: 6.3 h; CLint scaled at 1 µM [8]: < 1 mL/min/kg; EC50 (Hepatitis C virus [9]): 0.18 µM; selectivity ratio [10]: 147 |
| CCn1c(-c2ccc(N3CCCS3(=O)=O)cc2)c(C#N)c2ccc(OC)cc21 | > 50 | 2 |  |
| N#Cc1c(-c2ccc(NS(=O)(=O)C3CC3)cc2)n(C2CCC2)c2cc(OC(F)F)ccc12 | 20 | 0.19 |  |
| CCn1c(-c2ccc(S(C)(=O)=O)cc2)c(C#N)c2ccc(OC)cc21 | 42 | 2.6 |  |
| CCOc1ccc(-c2c(C#N)c3ccc(OC)cc3n2CC)cc1 | > 100 | 3 |  |
| CC(C)n1c(-c2ccc(NS(=O)(=O)C3CC3)cc2)c(C#N)c2ccc(OC(F)F)cc21 | 13 | 0.075 |  |
| CCn1c(-c2ccc(NS(=O)(=O)CC)cc2)c(C#N)c2ccc(C(=O)O)cc21 | > 100 | > 11 |  |
| COc1ccc(-n2cc([N+](=O)[O-])c3ccc(OC)cc32)cc1 |  | 50 |  |
| CCn1c(-c2ccc(NS(=O)(=O)CC)cc2)c(C#N)c2ccc(CO)cc21 | 60 | 3.5 |  |
| CCn1c(-c2ccc([S+](C)[O-])cc2)c(C#N)c2ccc(OC)cc21 (configuration not stated) | 52 | 4 |  |
| CCn1c(-c2ccc(NS(=O)(=O)CC)cc2)c(C#N)c2ccc(C(N)=O)cc21 | 55 | 9 |  |
| CCn1c(-c2ccc(NS(=O)(=O)C3CC3)cc2)c(C#N)c2ccc(OC(F)F)cc21 | 23 | 0.1 |  |
| CCOc1ccc2c(C#N)c(-c3ccc(NS(=O)(=O)CC)cc3)n(CC)c2c1 | 42 | 0.53 |  |
| CCn1c(-c2ccc(NC(C)=O)cc2)c(C#N)c2ccc(OC)cc21 | 89 | 1.3 |  |
| CCn1c(-c2ccc(NS(=O)(=O)CC)cc2)c(C#N)c2ccc(OC)cc21 | 62 | 0.47 | selectivity ratio [10]: > 130 |
| CCn1c(-c2ccc(NS(=O)(=O)CC)cc2)c(C#N)c2ccc(OC(F)(F)F)cc21 | 24 | 0.17 | selectivity ratio [10]: 141 |
| CCn1c(-c2ccc(NS(=O)(=O)CC)cc2)c(C#N)c2ccc(COC)cc21 | > 100 | 5 |  |
| CCn1c(-c2ccc(NS(=O)(=O)CC)cc2)c(C#N)c2ccccc21 | 40 | 9 |  |
| CCS(=O)(=O)Nc1ccc(-c2c(C#N)c3ccc(OC(F)F)cc3n2CC2CC2)cc1 | 13 | 0.3 |  |
| CCn1c(-c2ccc(N)cc2)c(C#N)c2ccc(OC)cc21 | 100 | 7.7 |  |

| SMILES | CC50 at 48 h [1] [µM] | EC50 (Hepatitis C virus [2]) [µM] | also measured |
| --- | --- | --- | --- |
| CCn1c(-c2ccc(NS(=O)(=O)CC)cc2)c(C#N)c2cc(Cl)ccc21 | 40 | 7.5 |  |
| CCn1c(-c2ccc(NS(=O)(=O)CC)cc2)c(C#N)c2ccc(C(F)(F)F)cc21 | 18 | 0.36 | selectivity ratio [10]: 50 |
| CCn1c(-c2ccc(NS(=O)(=O)CC)cc2)c(C#N)c2ccc(OCCF)cc21 | 39 | 0.59 | selectivity ratio [10]: 66 |
| CCn1c(-c2ccc(C(N)=O)cc2)c(C#N)c2ccc(OC)cc21 | > 100 | 7.8 |  |
| CCn1c(-c2ccc(NS(=O)(=O)C(C)C)cc2)c(C#N)c2ccc(OC)cc21 | 70 | 0.65 |  |
| CCn1c(-c2ccc(NS(=O)(=O)CC)cc2)c(C#N)c2ccc(CN3CCOCC3)cc21 | 35 | 3 |  |
| CCn1c(-c2ccc(NS(=O)(=O)C(C)C)cc2)c(C#N)c2cc(OC)ccc21 | 36 | 7.4 |  |
| CCn1c(-c2ccc(N3CCNS3(=O)=O)cc2)c(C#N)c2ccc(OC)cc21 | 30 | 0.9 |  |
| CCCS(=O)(=O)Nc1ccc(-c2c(C#N)c3ccc(OC(F)F)cc3n2CC)cc1 | 26 | 0.22 |  |
| CCS(=O)(=O)Nc1ccc(-c2c(C#N)c3ccc(OC(F)F)cc3n2C(C)C)cc1 | 12 | 0.2 |  |
| CCn1c(-c2ccc(NC(=O)c3ccccc3)cc2)c(C#N)c2ccc(OC)cc21 | > 100 | > 100 |  |
| CCCn1c(-c2ccc(NS(=O)(=O)C3CC3)cc2)c(C#N)c2ccc(OC(F)F)cc21 | > 100 | 0.25 |  |
| CCn1c(-c2ccc(NS(=O)(=O)CC)cc2)c(C#N)c2ccc(OC(F)F)cc21 | 20 | 0.29 | selectivity ratio [10]: 69 |
| CCn1c(-c2ccc(NS(=O)(=O)CC)cc2)c(C#N)c2c(Cl)cccc21 | 55 | 3.5 |  |
| CCn1c(-c2ccc(NS(=O)(=O)CC)cc2)c(C#N)c2cc(F)ccc21 | 39 | 0.59 |  |
| CCn1c(-c2ccc(O)cc2)c(C#N)c2ccc(OC)cc21 | 50 | 6.1 |  |
| CCn1c(-c2ccc(OC)cc2)c([N+](=O)[O-])c2ccc(OC)cc21 |  | > 51 |  |
| CC(C)S(=O)(=O)Nc1ccc(-c2c(C#N)c3ccc(OC(F)F)cc3n2CC2CC2)cc1 | 22 |  |  |
| CCn1c(-c2ccc(NS(=O)(=O)CC)cc2)c(C#N)c2cc(OC)c(OC)cc21 | > 100 | 4 |  |
| CCn1c(-c2ccc(OC)cc2)c(C#N)c2ccc(OC)cc21 | > 100 | 4.1 |  |
| CCn1c(-c2ccc(NS(=O)(=O)CC)cc2)c(C#N)c2ccc(O)cc21 | 55 | 2 |  |
